A selection: hits, their analogues and other compounds. The true share with any hit is near 3.5%.
esBAF inh – SWI/SNF esBAF complex inhibition | mouse ES cells, Bmi1-luciferase knock-in reporter, 24 h; 100% = twice the neutral-well signal | reporter increase, % at 12.5 µM | 350,000 compounds, 2% hits; in the data active = activation above about 40%; inconclusive = no clear call, values can overlap the other calls;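 note: a rise in the Bmi1 reporter signal indicates esBAF inhibition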
ERAP1 HTS inh – ERAP1 (human) enzyme inhibition; Q9NZ08; recombinant ERAP1, Leu-AMC fluorescence, 60 min; inhibition, % at 10.7 µM; 340,000 compounds, 0.15% hits; AID 652197;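 active = mean replicate inhibition of at least 30%, or all replicates individually reaching that 30% level; inactive = mean below 30% and not every replicate reaching it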
Wnt bcat act – Wnt/beta-catenin pathway activation; Wnt/beta-catenin reporter cell assay, activator, plate reader; activation, % at 9.35 µM; 300,000 compounds, 1.2% hits; AID 743398; in the data active = activation above about 30%, passing the limit was not always enough; inconclusive = no clear call, values can overlap the other calls
Env fusion inh – blocks HIV Env-driven cell-cell fusion | 360,000 compounds, 1.1% hits | HeLa-JRFL Env/CEM21 cell fusion, luciferase | inhibition, % at 12.3 µM;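 active = mean replicate inhibition score of at least 50 and every replicate individually at or above 50; inconclusive = only one of the two criteria met; inactive = mean below 50 and not all replicates reaching 50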
Cneo AK release – Cryptococcus neoformans lysis via adenylate kinase release; C. neoformans lysis, adenylate kinase release luminescence, 4 h; normalised: neutral wells 0, clomiphene wells 100; lysis activity, % at 15 µM; 360,000 compounds, 0.2% hits; AID 651654;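 active = mean lysis activity across replicates of at least 80%, whatever share of replicates individually reach that level; inactive = mean lysis activity below 80%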
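read-out = cell lysis signal | test system = log-phase Cryptococcus neoformans yeast cells | input = cells at 5 × 10^6 per mL | medium = fresh YPD growth medium | signal = luminescent adenylate kinase detection reagent | timing = 4 h at 37 °C static, read 1 h later | dosing = single dose | controls = Clomiphene as positive lysis control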
MITF act – activators of MITF-driven TRPM1 promoter activity in SK-MEL-5 cells. SK-MEL-5 TRPM1-promoter luciferase, 24 h; % of positive control, neutral wells = 0. activation, % at 12.5 µM. 300,000 compounds, 0.75% hits;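 active = mean activation of at least 80% with every replicate also reaching 80%; inconclusive = mean reaches 80% but some replicate falls short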
Of the large screens only hits and unclear results are named; the others gave an inactive call; ! = a repeat was not active; [ ] = another dose, or the depositor's remark.

COc1ccc(Cl)cc1NC(=O)CN(C)CC(=O)Nc1ccccc1-c1ccccc1	Env fusion inh 63.1
O=C(Nc1ccccn1)c1ccc(Cl)s1	MITF act 161 (no result: esBAF inh)
Cc1ccc(C(=O)Nc2ccc3ccccc3n2)cc1	Wnt bcat act 35.7
COc1ccc(C(=O)CN2C(=O)c3ccccc3S2(=O)=O)cc1	Env fusion inh 72 (no result: esBAF inh, MITF act)
O=C(Nc1nc(=O)c2ccccc2s1)c1ccc(F)cc1	esBAF inh 50.6 (no result: Env fusion inh)
Cc1noc(C)c1S(=O)(=O)N(C)C[C@H]1Oc2ccc(NC(=O)CCC(F)(F)F)cc2CC(=O)N([C@H](C)CO)C[C@H]1C	none (no result: Wnt bcat act, MITF act)
Cc1csc2nc(CCNS(=O)(=O)c3cccs3)cn12	esBAF inh 53.0 (no result: Env fusion inh)
O=C(NC(Nc1nc2ccc([N+](=O)[O-])cc2s1)(C(F)(F)F)C(F)(F)F)c1cccnc1	Env fusion inh 123 (no result: esBAF inh, Cneo AK release)
CO/N=C/c1ccc(N2CCN(C(=O)c3ccc(Cl)cc3Cl)CC2)c([N+](=O)[O-])c1	Env fusion inh 78 (no result: ERAP1 HTS inh, Wnt bcat act)
COC(=O)c1ccc(NC(=O)CCc2c(C)nc3ncnn3c2C)cc1	none (no result: ERAP1 HTS inh)
O=C(Nc1nc(-c2ccccn2)cs1)c1ccc(Cl)s1	none (no result: ERAP1 HTS inh)
Cc1cc(NC(=O)COc2ccccc2C)no1	MITF act 95 (no result: esBAF inh, Cneo AK release)
CO[C@@H]1CN(C)C(=O)c2cc(NS(=O)(=O)c3cn(C)cn3)ccc2OC[C@H](C)N(Cc2cccc(F)c2)C[C@H]1C	none (no result: Wnt bcat act, Env fusion inh, MITF act)
Cc1cccc2c3nc4ccccc4nc3n(C)c12	esBAF inh 41.4
COc1ccc(F)cc1-c1cc(C(=O)NC2CCCCC2)[nH]n1	esBAF inh 49 (no result: MITF act)
CC(C)(C)N1CC(COc2ccccc2)OC1=O (centres undefined)	esBAF inh 62 (no result: ERAP1 HTS inh, MITF act)
C[C@@]12C(=O)N(CC3CCCO3)CC(=O)N1[C@@H]1c3ccccc3OC[C@@H]1[C@@H]2c1ccccc1 (some centres undefined)	none (no result: Env fusion inh)
CCOC(=O)CSc1nc2ccccc2c(=O)n1CC1COc2ccccc2O1 (centres undefined)	Env fusion inh 65 (no result: ERAP1 HTS inh)
Cc1ccc(-n2c(C)cc(C(=O)CSc3nncs3)c2C)cc1	none (no result: esBAF inh, ERAP1 HTS inh, Wnt bcat act, Env fusion inh, Cneo AK release)
O=c1c(-c2ccccc2)nc(-c2ccccc2)cn1O	esBAF inh 53.5 (no result: ERAP1 HTS inh, Wnt bcat act, Env fusion inh)
CCC(=O)N1C[C@H](C)[C@H](OC)CN(C)C(=O)c2ccc(NC(=O)NC(C)C)cc2OC[C@H]1C	none (no result: esBAF inh, Wnt bcat act, Cneo AK release, MITF act)
C[C@@H]1CN([C@@H](C)CO)C(=O)c2cccc(NS(=O)(=O)c3ccc(F)cc3)c2O[C@@H]1CN(C)Cc1ccc(Oc2ccccc2)cc1	none (no result: ERAP1 HTS inh, Wnt bcat act, Cneo AK release, MITF act)
COc1ccc(C(=O)Nn2c(SCC(=O)c3ccccc3)nc3ccccc3c2=O)cc1	none (no result: esBAF inh, ERAP1 HTS inh, Wnt bcat act, Cneo AK release, MITF act)
C[C@@H]1CN([C@H](C)CO)C(=O)c2cc(NS(=O)(=O)c3ccccc3)ccc2O[C@@H](C)CCCCO[C@@H]1CN(C)Cc1ccc(Cl)c(Cl)c1	Env fusion inh 69.0![16.7 µM] (no result: MITF act)
COCCOC(=O)N1C(=O)[C@@]2(c3ccccc31)[C@H](C(=O)Nc1nc3ccccc3s1)[C@H]1C(=O)O[C@H](c3ccccc3)[C@H](c3ccccc3)N1[C@@H]2c1ccc(OCCO)cc1	none (no result: esBAF inh, Wnt bcat act, MITF act)
Cc1ccc(/C(=N/Nc2ncnc3ccccc23)C(=O)O)cc1	esBAF inh 51.5, Wnt bcat act 44.4
CCC1(C)Cc2c(sc3nc(SC)n(Cc4ccccc4)c(=O)c23)CO1 (centres undefined)	esBAF inh 59.3 (no result: Wnt bcat act, Env fusion inh)
Cc1onc(-c2ccccc2)c1C(=O)OCCOc1cccc(Cl)c1	Env fusion inh 74.7
O=C1c2ccccc2C(=O)N1CCSc1nncs1	none (no result: ERAP1 HTS inh, Wnt bcat act, Env fusion inh)
COc1cccc(S(=O)(=O)N[C@@H]2CC[C@H](CCn3cc(-c4ccc(F)cc4)nn3)O[C@H]2CO)c1	none (no result: Wnt bcat act, MITF act)
Cc1ccc(NC(=O)CN2CCOCC2)cc1	none
c1ccc2c(c1)CCCC2C1=NCCN1 (centres undefined)	none
O=C(COC(=O)CNC(=O)c1ccccc1F)Nc1ccc2c(c1)OCCO2	none (no result: esBAF inh, Env fusion inh, Cneo AK release)
